A short description of series [1]: Apparent partition coefficient of the compound at pH7.4. The class given is physicochemical. The note with it: octanol/water, pH 7.4; read-out: LogD7.4. The procedure, abridged:
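Apparent partition coefficient by shake-flask direct method between octanol and TRIS buffer, pH 7.4; reported as log of the fraction in the octanol layer (log P_app).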

In series [2] the test system is Rattus norvegicus. As to the kind of experiment: Iron-clearing efficiency in non-iron-overloaded Sprague-Dawley rat at 300 umol/kg, sc. Format: functional. The gist of the method:
(§1)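 Bile-duct-cannulated, non-iron-overloaded male Sprague-Dawley rats (400–450 g), single 300 μmol/kg dose po or sc, given in water or as the monosodium salt depending on compound. Bile collected at 3-h intervals for 24 h; urine at 24 h. Efficiency = (treated minus control iron excretion) / theoretical output, as percent; mean ± SEM.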

The test system of series [3] is Sapajus apella. As to the kind of experiment: Iron-clearing efficiency in iron-loaded Cebus apella at 150 umol/kg, sc. Format: functional. The procedure, abridged: (§2)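 Cebus apella monkeys (3.5–4 kg), iron overloaded with iv iron dextran (about 500 mg Fe/kg), used at least 60 d later; single 150 μmol/kg dose. Feces and urine collected every 24 h from 4 d before to 5 d after dosing; iron by flame atomic absorption. Efficiency = (2-day post-drug iron minus mean 4-day baseline) / theoretical output, as percent; mean ± SEM.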

The subject of series [4] is Rattus norvegicus. As to the kind of experiment: Distribution in Sprague-Dawley rat kidney at 300 umol/kg, sc after 8 hrs. The note with it: in vivo. The class given is ADME, organism-based. The gist of the method:
(§3)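 Male Sprague-Dawley rats (250–350 g), single sc 300 μmol/kg dose; euthanized by CO2 at 2, 4, 6, 8 h (n = 3 per time point). Citrated cardiac-puncture plasma; tissues homogenized in water 1:2 (w/v), proteins precipitated with methanol at −20 °C, filtered. Reversed-phase HPLC with UV at 310 nm; levels from calibration curves, as nmol/g wet weight; detection limit about 5 nmol/g.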

Series [5] deals with Rattus norvegicus. As to the kind of experiment: Distribution in Sprague-Dawley rat kidney at 300 umol/kg, sc after 2 hrs. Format: ADME, organism-based. To be noted: in vivo. The procedure, abridged: as §3
The test system of another series is Plasma. Nature of the series: Distribution in Sprague-Dawley rat plasma at 300 umol/kg, sc. The class given is ADME. The note with it: read-out: Cp. The gist of the method:
as §3

Series [6] deals with Sapajus apella. As to the kind of experiment: Iron-clearing efficiency in iron-loaded Cebus apella at 150 umol/kg, po. The class given is functional. The gist of the method:
as §2

For series [7], the system named is Rattus norvegicus. Nature of the series: Distribution in Sprague-Dawley rat heart at 300 umol/kg, sc after 2 hrs. Format: ADME, organism-based. To be noted: in vivo. The gist of the method:
as §3

Series [8] concerns Rattus norvegicus. Nature of the series: Distribution in Sprague-Dawley rat pancreas at 300 umol/kg, sc after 2 hrs. To be noted: in vivo. The class given is ADME, organism-based. The gist of the method: as §3
In series [9] the test system is Rattus norvegicus. Nature of the series: Iron-clearing efficiency in non-iron-overloaded Sprague-Dawley rat at 300 umol/kg, po. Format: functional. The gist of the method: as §1
For series [10], the system named is Rattus norvegicus. Nature of the series: Distribution in Sprague-Dawley rat liver at 300 umol/kg, sc after 2 hrs. The class given is ADME, organism-based. To be noted: in vivo. The gist of the method:
as §3

Series [11] relates to Rattus norvegicus. Nature of the series: Distribution in Sprague-Dawley rat liver at 300 umol/kg, sc after 8 hrs. The class given is ADME, organism-based. The note with it: in vivo. The gist of the method: as §3
Series [12] in a line: Distribution in Sprague-Dawley rat plasma at 300 umol/kg, sc after 8 hrs. Format: ADME, organism-based. The procedure, abridged:
as §3

Series [13] is described as follows: Distribution in Sprague-Dawley rat plasma at 300 umol/kg, sc after 2 hrs. The class given is ADME, organism-based. The gist of the method: as §3
Series [14] has as its system Rattus norvegicus. As to the kind of experiment: Nephrotoxicity in rat at 300 umol/kg. The note with it: in vivo.
For series [15], the system named is Rattus norvegicus. Nature of the series: Distribution in Sprague-Dawley rat heart at 300 umol/kg, sc after 8 hrs. To be noted: in vivo. The class given is ADME, organism-based. The gist of the method: as §3
For series [16], the system named is Rattus norvegicus. Nature of the series: Distribution in Sprague-Dawley rat heart at 300 umol/kg, sc after 4 hrs. The class given is ADME, organism-based. The note with it: in vivo. The gist of the method:
as §3

Series [17] has as its system Rattus norvegicus. As to the kind of experiment: Distribution in Sprague-Dawley rat pancreas at 300 umol/kg, sc after 8 hrs. Format: ADME, organism-based. The note with it: in vivo. The gist of the method: as §3

Consider `C[C@]1(C(=O)O)CSC(c2ccccc2O)=N1`, for which the logD in series [1] was -0.34.
For `CCOC(=O)[C@@]1(C)CSC(c2ccc(OCCOCCOCCOC)cc2O)=N1`, the values for the Activity in the series with Rattus norvegicus [2] and in the series with Sapajus apella [3] were 11.4% and 17.9%, respectively.
For the molecule `CC1(C)SC(c2ccc(O)cc2O)=N[C@H]1C(=O)O`, the logD in series [1] was -0.91.
The same measure, in the same setting: the result for `O=C(O)[C@H]1CSC(c2ccccc2O)=N1` reads -0.93.
With `C[C@]1(C(=O)O)CSC(c2ccc(O)cc2O)=N1` [DEFERITRIN], the Drug uptake in the series on Rattus norvegicus [4] worked out at 9 nmol/g; in the series with Rattus norvegicus [5], 100 nmol/g; with Rattus norvegicus [7] it was 5 nmol/g; in the series on Rattus norvegicus [8], 6 nmol/g; in the series on Rattus norvegicus [10], 48 nmol/g; with Rattus norvegicus [11] it was 12 nmol/g. Besides, the concentration in the series with Plasma is below 10 µM. Also, the Activity in the series with Sapajus apella [6] is listed as 16.8%; with Rattus norvegicus [2], 1.1%; in the series with Sapajus apella [3], 15.9%; in the series on Rattus norvegicus [9], 1.1%.
`COc1ccc(C2=N[C@@](C)(C(=O)O)CS2)c(O)c1`: the concentration at 8 h in series [12] came out at 75 µM. The molecule further had a concentration at 2 h in [13] of 470 µM. For the same molecule, the Activity result in the series on Rattus norvegicus [14] was “Active”; in the series on Rattus norvegicus [9] it was 6.6%. This molecule displayed a Drug uptake in the series with Rattus norvegicus [8] of 38 nmol/g.
Consider `CC1(C)SC(c2ccccc2O)=N[C@H]1C(=O)O`, for which the logD in [1] was -0.34.
For `COCCOCCOCCOc1ccc(C2=N[C@@](C)(C(=O)OC(C)C)CS2)c(O)c1`, the values for the Activity with Sapajus apella [6], in the series with Rattus norvegicus [2] and in the series with Rattus norvegicus [9] were 19.5%, 22.1% and 13.9%, respectively.
For `COCCOCCOCCOc1ccc(C2=N[C@@](C)(C(=O)O)CS2)c(O)c1`, the Drug uptake in the series on Rattus norvegicus [15] is 2 nmol/g; in the series on Rattus norvegicus [4] it was below 10 nmol/g; in the series with Rattus norvegicus [5] it was 41 nmol/g; with Rattus norvegicus [7], 9 nmol/g; with Rattus norvegicus [8] it was 30 nmol/g; with Rattus norvegicus [16], 5 nmol/g. The molecule further yielded a Drug uptake in the series on Rattus norvegicus [17] of 3 nmol/g. Besides, the concentration with Plasma was below 10 µM. Moreover, the Activity was 25.4% in the series with Sapajus apella [6], 8.7% with Rattus norvegicus [2], 30.4% in the series with Sapajus apella [3] and 5.5% with Rattus norvegicus [9]. Further, in series [1], the logD was -1.1.

The values are drawn from ChEMBL document CHEMBL1147664, “(S)-4,5-dihydro-2-(2-hydroxy-4-hydroxyphenyl)-4-methyl-4-thiazolecarboxylic acid polyethers: a solution to nephrotoxicity” (J Med Chem, 2006).
